Published values pooled from the literature.
Organism: Staphylococcus aureus
Read-out: microbial growth

Compound | assay | system | setting | inhibition zone
CCOC(=O)C1=C(C)N2NC(c3ccccc3O)N(C(Cc3c[nH]c4ccccc34)C(=O)O)C2=NC1c1ccc(Cl)cc1 (stereo not shown) |  | ATCC25923 | 10 µg/mL, 24 h | 19 mm
O=C(O)c1cn(C2CC2)c2cc(N3CCNCC3)c(F)cc2c1=O | disc diffusion |  | 100 µg/mL, 24 h | 24 mm
Cc1ccc2nc(-n3nc(CC(C)C)c4c3-c3ccccc3C4=O)sc2c1 | well diffusion | NCIM5021 | 500 µg/mL | 11 mm
CC(C(=O)O)N1C2=NC(c3ccc(Cl)cc3)C3=C(OC(C)(C)OC3=O)N2NC1(C)c1ccccc1O (stereo not shown) |  | ATCC25923 | 15 µg/mL, 24 h | 24 mm
COc1cc(C=CC(=O)CC(c2ccc([N+](=O)[O-])cc2)n2ccnc2)ccc1O (stereo not shown) | disc diffusion | ATCC29213 | 500 µg/mL | 7 mm
CCOC(=O)C1=C(C)N2NC(C)(c3ccccc3O)N(C(Cc3c[nH]c4ccccc34)C(=O)O)C2=NC1c1ccc(Cl)cc1 (stereo not shown) |  | ATCC25923 | 10 µg/mL, 24 h | 18 mm
CN[C@H](CC(C)C)C(=O)N[C@H]1C(=O)N[C@@H](CC(N)=O)C(=O)N[C@H]2C(=O)N[C@H]3C(=O)N[C@H](C(=O)N[C@H](C(=O)O)c4cc(O)cc(O)c4-c4cc3ccc4O)[C@H](O)c3ccc(c(Cl)c3)Oc3cc2cc(c3O[C@@H]2O[C@H](CO)[C@@H](O)[C@H](O)[C@H]2O[C@H]2C[C@](C)(N)[C@H](O)[C@H](C)O2)Oc2ccc(cc2Cl)[C@H]1O | disc diffusion | ATCC29213 | 31.2 µg/disc, 24 h | 18 mm
CC(C)Cc1nn(-c2nc3ccc(Br)cc3s2)c2c1C(=O)c1ccccc1-2 | well diffusion | NCIM5021 | 125 µg/mL | 11 mm
COc1cc(C=CC(=O)CC(c2ccc(N(C)C)cc2)n2ccnc2)ccc1O (stereo not shown) | disc diffusion | ATCC29213 | 500 µg/mL | 10.7 mm
CC[C@H]1OC(=O)[C@H](C)[C@@H](O[C@H]2C[C@@](C)(OC)[C@@H](O)[C@H](C)O2)[C@H](C)[C@@H](O[C@@H]2O[C@H](C)C[C@H](N(C)C)[C@H]2O)[C@](C)(O)C[C@@H](C)/C(=N\OCOCCOC)[C@H](C)[C@@H](O)[C@]1(C)O | disc diffusion | ATCC6538 | 20000 µg/mL, 24 h | 20 mm
CC1(C)S[C@@H]2[C@H](NC(=O)[C@H](N)c3ccc(O)cc3)C(=O)N2[C@H]1C(=O)O | disc diffusion | ATCC29213 | 500 µg/mL | 10.8 mm
CC(C)c1nn(-c2nc3ccccc3s2)c2c1C(=O)c1ccccc1-2 | well diffusion | NCIM5021 | 125 µg/mL | 10 mm
CC(=O)C1=C(C)N2NC(C)(c3ccccc3O)N(C(Cc3c[nH]c4ccccc34)C(=O)O)C2=NC1c1ccc(Cl)cc1 (stereo not shown) |  | ATCC25923 | 15 µg/mL, 24 h | 33 mm
Cc1ccc2nc(-n3nc(C)c4c3-c3ccccc3C4=O)sc2c1 | well diffusion | NCIM5021 | 250 µg/mL | 11 mm
CC(=O)C1=C(C)N2NC(c3ccccc3O)N(C(Cc3c[nH]c4ccccc34)C(=O)O)C2=NC1c1ccc(Cl)cc1 (stereo not shown) |  | ATCC25923 | 10 µg/mL, 24 h | 19 mm
COc1ccc2nc(-n3nc(C)c4c3-c3ccccc3C4=O)sc2c1 | well diffusion | NCIM5021 | 125 µg/mL | 11 mm
COc1cc(C=Cc2cc(-c3ccc(N(C)C)cc3)nc(O)n2)ccc1O | disc diffusion | ATCC29213 | 500 µg/mL | 6.33 mm
N#Cc1c(-c2ccc(Cl)cc2)nc2n(c1=O)NC(c1ccccc1O)N2C(Cc1c[nH]c2ccccc12)C(=O)O (stereo not shown) |  | ATCC25923 | 10 µg/mL, 24 h | 18 mm
Cc1nn(-c2nc3ccccc3s2)c2c1C(=O)c1ccccc1-2 | well diffusion | NCIM5021 | 1000 µg/mL | 11 mm
